Test results from article PMC2735267 (Neuropharmacology, 2009).
Read-outs that look alike come from different tables or passages of the source. Marks after values point to notes of the source that are not given here.

Experiments:
human α7 = conditions: read-out: Ki human α7; expressed in Xenopus oocytes; ref Slater et al., 2003; cited from earlier work
α7* nAChR binding sites [1] = type: in vivo, DBA/2J mice; conditions: for [125I]α-bungarotoxin binding: 3-IC 0.2 mg/kg/h iv 7 days; for [125I]α-bungarotoxin binding % change: 3-IC 0.2 mg/kg/h iv 7 days vs saline
[2] = system: cytisine-resistant [125I]epibatidine binding sites (mixed population of nAChR); conditions: membranes, any brain region analyzed; 0.2 mg/kg/h iv 7 days
β2 null mutant mice = experiment: 3-IC-induced hypothermia in β2 null mutant and wild-type mice; type: in vivo, mouse; conditions: 0.2 mg/kg ip
Summary of the method: (§1)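 Null mutants were backcrossed onto C57BL/6J for at least 10 generations, genotyped from tail DNA, and compared with wild-type mice (β2-/- n = 5; β4-/- n = 5). Test compound was given at 0.2 mg/kg IP in 10 µl/g body weight. Rectal temperature was taken every 5 minutes with a peanut-oil-lubricated probe inserted 1.5 cm. Data are mean ± SEM, analysed by repeated-measures ANOVA (time × genotype).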

α7-nAChR = α7-nAChR (Mus musculus, UniProt P49582); experiment: biochemical; type: binding, C57BL/6J mice; conditions: read-out: [125I]α-bungarotoxin (WT) Ki; […]; 0.5 nM ligand; one-site model
α7-nAChR, sequence (P49582 23-502): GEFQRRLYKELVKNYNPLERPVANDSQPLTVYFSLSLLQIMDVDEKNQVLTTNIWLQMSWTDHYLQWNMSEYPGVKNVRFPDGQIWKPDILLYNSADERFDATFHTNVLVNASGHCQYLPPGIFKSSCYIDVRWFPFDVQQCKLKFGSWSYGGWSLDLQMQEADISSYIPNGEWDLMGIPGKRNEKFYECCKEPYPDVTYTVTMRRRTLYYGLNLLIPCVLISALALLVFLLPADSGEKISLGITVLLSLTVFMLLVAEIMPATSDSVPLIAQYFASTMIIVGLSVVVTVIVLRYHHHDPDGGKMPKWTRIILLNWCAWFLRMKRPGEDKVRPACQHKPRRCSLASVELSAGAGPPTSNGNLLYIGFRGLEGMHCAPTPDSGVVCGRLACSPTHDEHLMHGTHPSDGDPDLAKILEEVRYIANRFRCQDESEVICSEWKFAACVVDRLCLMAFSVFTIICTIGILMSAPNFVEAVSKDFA

[3H]dopamine release = read-out: EC50 [3H]dopamine release; rat striatal synaptosomes; ref Abin-Carriquiry et al., 2006; cited from earlier work
α7* nAChR binding sites [3] = type: in vivo, DBA/2J mice; conditions: cerebral cortex membranes; 0.2 mg/kg/h iv 7 days
β4*-nAChR = β4*-nAChR (Mus musculus, UniProt Q8R493+Q8R4G9); experiment: biochemical; type: binding, C57BL/6J mice; conditions: read-out: [125I]epibatidine (β2 -/-) Ki; inferior colliculi, β2-/- mice; 200 pM ligand
β4*-nAChR, sequence (Q8R493 21-495): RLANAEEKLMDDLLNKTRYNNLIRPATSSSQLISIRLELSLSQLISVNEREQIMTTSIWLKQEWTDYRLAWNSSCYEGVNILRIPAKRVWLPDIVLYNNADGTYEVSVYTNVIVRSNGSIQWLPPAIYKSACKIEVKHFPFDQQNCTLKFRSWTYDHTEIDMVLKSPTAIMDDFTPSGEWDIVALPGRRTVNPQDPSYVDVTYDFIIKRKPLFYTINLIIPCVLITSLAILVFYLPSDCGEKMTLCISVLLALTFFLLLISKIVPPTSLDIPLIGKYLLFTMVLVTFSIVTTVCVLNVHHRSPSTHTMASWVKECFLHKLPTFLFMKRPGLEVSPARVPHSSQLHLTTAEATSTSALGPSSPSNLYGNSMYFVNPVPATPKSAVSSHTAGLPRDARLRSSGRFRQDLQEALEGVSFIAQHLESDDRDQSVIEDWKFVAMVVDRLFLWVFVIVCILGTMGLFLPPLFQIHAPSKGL
β4*-nAChR, sequence (Q8R4G9 26-499): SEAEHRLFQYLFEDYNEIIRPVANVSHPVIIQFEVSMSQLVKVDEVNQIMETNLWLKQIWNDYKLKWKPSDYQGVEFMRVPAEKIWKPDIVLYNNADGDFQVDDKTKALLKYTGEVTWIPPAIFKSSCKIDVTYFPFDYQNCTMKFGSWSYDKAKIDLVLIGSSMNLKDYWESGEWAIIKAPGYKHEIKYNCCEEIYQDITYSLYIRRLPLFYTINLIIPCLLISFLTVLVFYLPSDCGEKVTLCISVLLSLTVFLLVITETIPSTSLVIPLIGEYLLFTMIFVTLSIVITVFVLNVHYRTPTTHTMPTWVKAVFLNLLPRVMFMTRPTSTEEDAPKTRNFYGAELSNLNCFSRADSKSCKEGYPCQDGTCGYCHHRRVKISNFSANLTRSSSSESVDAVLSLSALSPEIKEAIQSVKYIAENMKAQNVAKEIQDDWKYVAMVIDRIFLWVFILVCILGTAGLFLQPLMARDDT

β4 null mutant mice = experiment: 3-IC-induced hypothermia in β4 null mutant and wild-type mice; type: in vivo, mouse; conditions: 0.2 mg/kg ip
Summary of the method: as §1

α7* receptors = conditions: read-out: Ki α7* receptors in rat brain; ref Abin-Carriquiry et al., 2006; cited from earlier work
[4] = system: A85380-resistant [125I]epibatidine binding sites (mainly α3β4* nAChR); conditions: membranes; 0.2 mg/kg/h iv 7 days
β2*-nAChR = β2*-nAChR (Mus musculus, UniProt O70174+Q9ERK7); experiment: biochemical; type: binding, C57BL/6J mice; conditions: read-out: [125I]epibatidine (β4 -/-) Ki; inferior colliculi, β4-/- mice; 200 pM ligand
β2*-nAChR, sequence (O70174 31-629): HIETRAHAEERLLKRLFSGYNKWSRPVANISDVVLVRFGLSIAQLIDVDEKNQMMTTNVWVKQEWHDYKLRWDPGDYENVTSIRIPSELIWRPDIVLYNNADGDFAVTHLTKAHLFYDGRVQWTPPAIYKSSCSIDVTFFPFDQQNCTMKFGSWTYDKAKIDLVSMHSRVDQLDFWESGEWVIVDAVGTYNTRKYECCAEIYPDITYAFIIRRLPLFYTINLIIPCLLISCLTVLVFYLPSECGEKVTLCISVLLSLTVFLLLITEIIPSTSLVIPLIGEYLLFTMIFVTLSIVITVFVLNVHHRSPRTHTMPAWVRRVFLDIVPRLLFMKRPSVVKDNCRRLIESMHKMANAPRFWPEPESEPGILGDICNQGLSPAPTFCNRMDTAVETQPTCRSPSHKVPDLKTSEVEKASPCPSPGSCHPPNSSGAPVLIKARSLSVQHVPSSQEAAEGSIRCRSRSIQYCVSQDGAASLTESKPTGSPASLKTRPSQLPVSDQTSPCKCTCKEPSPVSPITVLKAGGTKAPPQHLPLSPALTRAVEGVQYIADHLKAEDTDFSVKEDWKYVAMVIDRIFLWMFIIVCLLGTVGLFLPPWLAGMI
β2*-nAChR, sequence (Q9ERK7 26-501): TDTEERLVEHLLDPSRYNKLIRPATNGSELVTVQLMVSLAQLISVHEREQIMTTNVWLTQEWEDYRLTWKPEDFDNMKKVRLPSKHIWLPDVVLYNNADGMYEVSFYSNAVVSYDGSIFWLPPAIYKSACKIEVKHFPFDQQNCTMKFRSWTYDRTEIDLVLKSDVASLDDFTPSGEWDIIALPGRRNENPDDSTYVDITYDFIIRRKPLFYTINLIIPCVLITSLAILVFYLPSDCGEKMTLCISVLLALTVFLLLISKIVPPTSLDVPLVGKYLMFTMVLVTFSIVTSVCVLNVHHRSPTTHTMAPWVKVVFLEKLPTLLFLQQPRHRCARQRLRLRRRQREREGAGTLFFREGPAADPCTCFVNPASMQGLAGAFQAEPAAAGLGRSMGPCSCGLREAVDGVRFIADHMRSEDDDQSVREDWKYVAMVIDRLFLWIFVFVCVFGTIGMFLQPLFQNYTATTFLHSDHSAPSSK

[5] = system: [125I]epibatidine binding sites (β2*- and β4*-nAChR); set-up: species or system C57BL/6J mice; conditions: inferior colliculus, wild-type
α4β2* receptors = conditions: read-out: Ki α4β2* receptors in rat brain; ref Abin-Carriquiry et al., 2006; cited from earlier work
[6] = system: [3H]noradrenaline release; conditions: read-out: EC50 [3H]noradrenaline release; rat hippocampal slices; ref Abin-Carriquiry et al., 2006; cited from earlier work
[7] = inferior colliculus (externall)
[8] = superior colliculus (optic nerve)
[9] = superior colliculus (sup. gray)
[10] = supramammillary hypothalamic nucleus
[11] = ventrolateral geniculate nucleus

Q: For `O=c1c(I)ccc2n1C[C@@H]1CNC[C@H]2C1` [3-IC, 3-iodocytisine], which Ki (human α7) is on record?
A: 7 nM

Q: And the “[125I]α-bungarotoxin binding” value (α7* nAChR binding sites [1]; caudate putamen)?
A: 19.6 ± 2.3 fmol/mg

Q: What about the “[125I]α-bungarotoxin binding % change” value (α7* nAChR binding sites [1]; caudate putamen) of the same compound?
A: 65.8%

Q: What about the “[125I]α-bungarotoxin binding % change” value (α7* nAChR binding sites [1]; caudate putamen, listed as 3-iodocytisine) of the same compound?
A: 65.8 * %

Q: What about the “[125I]α-bungarotoxin binding” value (α7* nAChR binding sites [1]; cingulate cortex) of the same compound?
A: 6.3 ± 1.4 fmol/mg

Q: What about the “[125I]α-bungarotoxin binding % change” value (α7* nAChR binding sites [1]; cingulate cortex) of the same compound?
A: 11.7%

Q: What about the “[125I]α-bungarotoxin binding” value (α7* nAChR binding sites [1]; dentate gyrus (granular layer)) of the same compound?
A: 11.7 ± 1.2 fmol/mg

Q: What about the “[125I]α-bungarotoxin binding % change” value (α7* nAChR binding sites [1]; dentate gyrus (granular layer)) of the same compound?
A: 63.5%

Q: What about the “[125I]α-bungarotoxin binding” value (α7* nAChR binding sites [1]; hippocampus (CA1-3)) of the same compound?
A: 10.2 ± 0.8 fmol/mg

Q: And the “[125I]α-bungarotoxin binding % change” value (α7* nAChR binding sites [1]; hippocampus (CA1-3))?
A: 77.5%

Q: What about the “[125I]α-bungarotoxin binding % change” value (α7* nAChR binding sites [1]; hippocampus (CA1-3), listed as 3-iodocytisine) of the same compound?
A: 77.5 ** %

Q: What about the “[125I]α-bungarotoxin binding” value (α7* nAChR binding sites [1]; inferior colliculus (central)) of the same compound?
A: 37.6 ± 4.2 fmol/mg

Q: And the “[125I]α-bungarotoxin binding % change” value (α7* nAChR binding sites [1]; inferior colliculus (central))?
A: 21.7%

Q: And the “[125I]α-bungarotoxin binding” value (α7* nAChR binding sites [1]; inferior colliculus (dorsal))?
A: 21.7 ± 3.7 fmol/mg

Q: And the “[125I]α-bungarotoxin binding % change” value (α7* nAChR binding sites [1]; inferior colliculus (dorsal))?
A: 14.4%

Q: What about the “[125I]α-bungarotoxin binding” value (α7* nAChR binding sites [1]; [7]) of the same compound?
A: 23.5 ± 4.1 fmol/mg

Q: What about the “[125I]α-bungarotoxin binding % change” value (α7* nAChR binding sites [1]; [7]) of the same compound?
A: 33.1%

Q: And the “[125I]α-bungarotoxin binding” value (α7* nAChR binding sites [1]; interpeduncular nucleus)?
A: 23.5 ± 1.4 fmol/mg

Q: What about the “[125I]α-bungarotoxin binding % change” value (α7* nAChR binding sites [1]; interpeduncular nucleus) of the same compound?
A: 26.2 * %

Q: What about the “[125I]α-bungarotoxin binding” value (α7* nAChR binding sites [1]; medial habenula) of the same compound?
A: 11.6 ± 1.0 fmol/mg

Q: What about the “[125I]α-bungarotoxin binding % change” value (α7* nAChR binding sites [1]; medial habenula) of the same compound?
A: 26.4%

Q: And the “[125I]α-bungarotoxin binding” value (α7* nAChR binding sites [1]; nucleus accumbens)?
A: 6.8 ± 0.7 fmol/mg

Q: And the “[125I]α-bungarotoxin binding % change” value (α7* nAChR binding sites [1]; nucleus accumbens)?
A: 81.2%

Q: What about the “[125I]α-bungarotoxin binding % change” value (α7* nAChR binding sites [1]; nucleus accumbens, listed as 3-iodocytisine) of the same compound?
A: 81.2 ** %

Q: What about the “[125I]α-bungarotoxin binding” value (α7* nAChR binding sites [1]; parietal cortex (layers 1-3)) of the same compound?
A: 5.9 ± 0.3 fmol/mg

Q: What about the “[125I]α-bungarotoxin binding % change” value (α7* nAChR binding sites [1]; parietal cortex (layers 1-3)) of the same compound?
A: 79.3 ** %

Q: What about the “[125I]α-bungarotoxin binding” value (α7* nAChR binding sites [1]; parietal cortex (layers 4-6)) of the same compound?
A: 7.8 ± 0.4 fmol/mg

Q: What about the “[125I]α-bungarotoxin binding % change” value (α7* nAChR binding sites [1]; parietal cortex (layers 4-6)) of the same compound?
A: 74.4 ** %

Q: What about the “[125I]α-bungarotoxin binding” value (α7* nAChR binding sites [1]; retrosplenial Cortex) of the same compound?
A: 4.8 ± 0.4 fmol/mg

Q: And the “[125I]α-bungarotoxin binding % change” value (α7* nAChR binding sites [1]; retrosplenial Cortex)?
A: 21.2%

Q: And the “[125I]α-bungarotoxin binding” value (α7* nAChR binding sites [1]; subiculum)?
A: 7.1 ± 0.7 fmol/mg

Q: And the “[125I]α-bungarotoxin binding % change” value (α7* nAChR binding sites [1]; subiculum)?
A: 22.0%

Q: And the “[125I]α-bungarotoxin binding” value (α7* nAChR binding sites [1]; substantia nigra)?
A: 7.9 ± 0.9 fmol/mg

Q: What about the “[125I]α-bungarotoxin binding % change” value (α7* nAChR binding sites [1]; substantia nigra) of the same compound?
A: 29.5%

Q: What about the “[125I]α-bungarotoxin binding” value (α7* nAChR binding sites [1]; [8]) of the same compound?
A: 11.5 ± 0.5 fmol/mg

Q: What about the “[125I]α-bungarotoxin binding % change” value (α7* nAChR binding sites [1]; [8]) of the same compound?
A: 44.2 ** %

Q: What about the “[125I]α-bungarotoxin binding” value (α7* nAChR binding sites [1]; [9]) of the same compound?
A: 23.1 ± 0.8 fmol/mg

Q: What about the “[125I]α-bungarotoxin binding % change” value (α7* nAChR binding sites [1]; [9]) of the same compound?
A: 34.7 ** %

Q: What about the “[125I]α-bungarotoxin binding” value (α7* nAChR binding sites [1]; [10]) of the same compound?
A: 12.1 ± 1.2 fmol/mg

Q: What about the “[125I]α-bungarotoxin binding % change” value (α7* nAChR binding sites [1]; [10]) of the same compound?
A: 24.4%

Q: And the “[125I]α-bungarotoxin binding” value (α7* nAChR binding sites [1]; ventral tegmental area)?
A: 5.2 ± 0.4 fmol/mg

Q: And the “[125I]α-bungarotoxin binding % change” value (α7* nAChR binding sites [1]; ventral tegmental area)?
A: 40.5%

Q: What about the “[125I]α-bungarotoxin binding % change” value (α7* nAChR binding sites [1]; ventral tegmental area, listed as 3-iodocytisine) of the same compound?
A: 40.5 * %

Q: And the “[125I]α-bungarotoxin binding” value (α7* nAChR binding sites [1]; [11])?
A: 18.1 ± 1.2 fmol/mg

Q: What about the “[125I]α-bungarotoxin binding % change” value (α7* nAChR binding sites [1]; [11]) of the same compound?
A: 30.2 * %

Q: And the “[125I]α-bungarotoxin binding” value (α7* nAChR binding sites [1]; zona incerta)?
A: 11.1 ± 1.0 fmol/mg

Q: What about the “[125I]α-bungarotoxin binding % change” value (α7* nAChR binding sites [1]; zona incerta) of the same compound?
A: 52.1%

Q: What about the “[125I]α-bungarotoxin binding % change” value (α7* nAChR binding sites [1]; zona incerta, listed as 3-iodocytisine) of the same compound?
A: 52.1 * %

Q: And the “density of cytisine-resistant [125I]epibatidine binding sites vs saline” value [2]?
A: No significant differences

Q: And the “maximal 3-IC induced hypothermia (decrease of temperature)” value (β2 null mutant mice; β2+/+ mice)?
A: 9.8 ± 0.76 °C

Q: And the “maximal 3-IC induced hypothermia (decrease of temperature)” value (β2 null mutant mice; β2-/- mice)?
A: 8.4 ± 1 °C

Q: And the Ki (α7-nAChR)?
A: 2.2 ± 1.2 nM

Q: And the EC50 ([3H]dopamine release)?
A: 11 nM

Q: What about the “increase in [125I]α-bungarotoxin binding sites compared to saline” value (α7* nAChR binding sites [3]) of the same compound?
A: 58%

Q: What about the Ki (β4*-nAChR) of the same compound?
A: 0.25 ± 0.04 nM

Q: What about the maximal hypothermia (β4 null mutant mice; β4+/+ mice) of the same compound?
A: 7.9 ± 0.3 °C

Q: And the maximal hypothermia (β4 null mutant mice; β4-/- mice)?
A: 2.9 ± 0.4 °C

Q: And the Ki (α7* receptors)?
A: 115 nM

Q: And the “A85380 resistant component of [125I]epibatidine binding” value [4]?
A: unmodified

Q: And the Ki (β2*-nAChR)?
A: 0.128 ± 0.003 nM

Q: What about the “difference in affinity for the two [125I]epibatidine binding sites” value [5] of the same compound?
A: 1.6 fold

Q: What about the Ki (α4β2* receptors) of the same compound?
A: 0.17 nM

Q: And the EC50 [6]?
A: 220 nM
